Measured values pooled from the literature.
Each line is one published result; the experiments were not run side by side.

`N[C@@H](Cc1ccc(N(CCCl)CCCl)cc1)C(=O)O` has an IC50 of > 50 µM (MCF-10A; cell growth or viability, CCK-8; 48 h).
For `[Se]=c1n(C2CCCCC2)ccn1C1CCCCC1`, the IC50 was 14.2 µM (HCT-15; cell growth or viability, MTT; 72 h).
With `CN1CCCN=C1/C=C/c1cccs1` the inhibition was 76% (human PBMC; cell migration; 10 µM).
The GI50 of `COc1cc2c3c(n(CCCNCCO)c(=O)c2cc1OC)-c1cc2c(cc1C3=O)OCO2` is reported as 0.02 µM (HOP-62; cell growth or viability).
`O=C(O)c1ccccc1NCc1ccco1` has an inhibition of 82% (human PBMC; cell migration; 10 µM).
With `O=C(O)CCCc1ccc(N(CCCl)CCCl)cc1` the IC50 was > 50 µM (MCF-10A; cell growth or viability, CCK-8; 48 h).
With `O=C(O)c1cc(S(=O)(=O)NCc2ccco2)c(Cl)cc1N1CCCCC1` the inhibition was 42% (human PBMC; cell migration; 10 µM).
The IC50 of `O=C(Oc1ccc(-n2cccc2)cc1)[c-]1cccc1.[Fe+2].c1cc[cH-]c1` is reported as 1.8 µM (MCF-10A; cell growth or viability, MTT; 72 h).
With `Cn1cncc1[C@@](N)(c1ccc(Cl)cc1)c1ccc2c(c1)c(-c1cccc(Cl)c1)cc(=O)n2C` the IC50 was 9.78 µM (CAL-27; cell growth or viability; 72 h).
With `NS(=O)(=O)c1cc(C(=O)O)c(NCc2ccco2)cc1Cl` the IC50 was ~1 µM (human PBMC; cell migration, inhibitor).
With `O=C(Oc1ccc(Br)cc1)[c-]1cccc1.[Fe+2].c1cc[cH-]c1` the IC50 was 353 µM (MCF-10A; cell growth or viability, MTT; 72 h).
The IC50 of `O=C(O)C(Cl)Cl` is reported as > 50 µM (HCT-15; cell growth or viability, MTT; 72 h).
For `CCCCCCc1ccc(O)cc1O`, the inhibition was 57% (human PBMC; cell migration; 10 µM).
`Cc1cc(C)c(N2CCN(c3c(C)cc(C)cc3C)C2=[Se])c(C)c1` has an IC50 of 10.2 µM (HCT-15; cell growth or viability, MTT; 72 h).
With `CCCCCCCCCCCCCCCC[N+](C)(C)C` the IC50 was 9 µM (MDCK; cell growth or viability, MTT).
`O=C(c1cc(Cl)c(Cl)[nH]1)c1c(O)cccc1O` gave an IC50 of 1.3 µg/mL (MDCK; cell growth or viability, MTT; 72 h).
